Measurements as given in ChEMBL document CHEMBL3792366, “Role of disulfide linkage in action of bis(dialkylaminethiocarbonyl)disulfides as potent double-Edged microbicidal spermicide: Design, synthesis and biology” (Eur J Med Chem, 2016).
Converted amounts (≈) assume the structure as drawn.

Assays:
[1] = Spermicidal activity in human sperms assessed as motility measured within 30 secs by phase contrast microscopy; assay type: functional, Sperm
Outline: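 Liquefied human semen (0.05 mL) was added to 0.25 mL test solution and vortexed 10 s at low speed. Motile sperm were scored visually under phase contrast in five fields within 30 s; assays in triplicate; MEC = minimum effective concentration.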

Candida albicans = assay: Antifungal activity against Candida albicans after 48 hrs by broth microdilution method; assay type: functional
Outline: (§1)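 NCCLS broth microdilution in RPMI 1640 buffered with MOPS; starting inoculum 1–5 × 10^3 CFU/mL; plates incubated at 35 °C; MIC read after 48 h.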

Cryptococcus neoformans = assay: Antifungal activity against Cryptococcus neoformans after 48 hrs by broth microdilution method; assay type: functional; outline: as §1
Sporothrix schenckii = assay: Antifungal activity against Sporothrix schenckii after 48 hrs by broth microdilution method; assay type: functional; outline: as §1
[2] = tested on: Trichophyton mentagrophytes; assay: Antifungal activity against Trichophyton mentagrophytes after 48 hrs by broth microdilution method; assay type: functional; outline: as §1
Candida parapsilosis = assay: Antifungal activity against Candida parapsilosis ATCC 22019 after 48 hrs by broth microdilution method; assay type: functional; conditions: Lodderomyces parapsilosis, ATCC 22019, 48 h; outline: as §1
Trichomonas vaginalis [3] = assay: Antitrichomonas activity against trophozoite stage of Trichomonas vaginalis clinical isolate assessed as cell viability under anaerobic condition after 48 hrs by trypan blue exclusion assay; assay type: functional
Outline: (§2)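 Log-phase T. vaginalis grown in TYM with 10% FCS, vitamin mix and penicillin/streptomycin at 37 °C. Compounds were made as 100 µg/mL DMSO stocks and serially diluted in TYM down to 0.1 µg/mL; DMSO/TYM served as vehicle. Parasites were incubated anaerobically at 37 °C, and viability was checked by trypan blue exclusion from 3 to 48 h. MIC = lowest concentration killing all cells by 48 h; each test was repeated three times.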

Trichomonas vaginalis [4] = assay: Antitrichomonas activity against metronidazole-resistant trophozoite stage of Trichomonas vaginalis ATCC 50143 assessed as cell viability under anaerobic condition after 48 hrs by trypan blue exclusion assay; assay type: functional; conditions: ATCC 50143, 48 h; outline: as §2
Trichomonas vaginalis [5] = assay: Potency index, ratio of metronidazole MIC to compound MIC for metronidazole-resistant trophozoite stage of Trichomonas vaginalis ATCC 50143; assay type: functional

Row | SMILES | MEC [1] [%] | MIC (Candida albicans) [µM] | MIC (Cryptococcus neoformans) [µM] | MIC (Sporothrix schenckii) [µM] | MIC [2] [µM] | MIC (Candida parapsilosis) [µM] | MIC (Trichomonas vaginalis [3]) [µM] | MIC (Trichomonas vaginalis [4]) [µM] | Ratio (Trichomonas vaginalis [5])
1 | S=C(SCc1ccccc1)N1CCN(C(=S)SSC(=S)N2CCN(C(=S)SCc3ccccc3)CC2)CC1 | >1 | > 76.3 | > 76.3 | > 76.3 | > 76.3 | > 76.3 | 95.4 (≈ 62.5 µg/mL) | 95.4 (≈ 62.5 µg/mL) | 
2 | CCCCCCSC(=S)N1CCN(CCCC#N)CC1 | >1 |  |  |  |  |  |  |  | 
3 | CC1CCN(C(=S)SSC(=S)N2CCC(C)CC2)CC1 | 1 | 17.9 (≈ 6.24 µg/mL) | 8.9 (≈ 3.1 µg/mL) | 35.8 (≈ 12.5 µg/mL) | 35.8 (≈ 12.5 µg/mL) | 143 (≈ 49.9 µg/mL) | 35.8 (≈ 12.5 µg/mL) | 35.8 (≈ 12.5 µg/mL) | 4
4 | CCCCCCSC(=S)N1CCN(CCCC)CC1 | >1 |  |  |  |  |  |  |  | 
5 | CCCCN1CCN(C(=S)SCSC(=S)N2CCN(CCCC)CC2)CC1 | 0.5 |  |  |  |  |  |  |  | 
6 | O=C(c1ccccc1)N1CCN(C(=S)SSC(=S)N2CCN(C(=O)c3ccccc3)CC2)CC1 | 0.5 | 94.1 (≈ 49.9 µg/mL) | > 94.1 | > 94.1 | > 94.1 | > 94.1 | > 188 | > 188 | 
7 | S=C(SSC(=S)N1CCN(c2ncccn2)CC1)N1CCN(c2ncccn2)CC1 | 1 | > 104 | 104 (≈ 49.8 µg/mL) | 104 (≈ 49.8 µg/mL) | 104 (≈ 49.8 µg/mL) | > 104 | 104 (≈ 49.8 µg/mL) | > 208 | 
8 | CS(=O)(=O)N1CCN(C(=S)SSC(=S)N2CCN(S(C)(=O)=O)CC2)CC1 | 1 | 104 (≈ 49.8 µg/mL) | > 104 | > 104 | 52.1 (≈ 24.9 µg/mL) | > 104 | > 208 | > 208 | 
9 | O=[N+]([O-])c1ccc(N2CCN(C(=S)SSC(=S)N3CCN(c4ccc([N+](=O)[O-])cc4C(F)(F)F)CC3)CC2)c(C(F)(F)F)c1 | 0.1 | 35.6 (≈ 24.9 µg/mL) | > 71.3 | > 71.3 | 71.3 (≈ 50 µg/mL) | > 71.3 | > 142 | > 142 | 
10 | CCCCCCCCCCCCCCCCN1CCN(C(=S)SSC(=S)N2CCN(CCCCCCCCCCCCCCCC)CC2)CC1 | 1 | 64.8 (≈ 50 µg/mL) | 64.8 (≈ 50 µg/mL) | 16.2 (≈ 12.5 µg/mL) | 16.2 (≈ 12.5 µg/mL) | > 64.8 | > 129 | > 129 | 
11 | CCCCCCCSC(=S)N1CCN(C(=S)SSC(=S)N2CCN(C(=S)SCCCCCCC)CC2)CC1 | >1 | > 74.5 | 74.5 (≈ 50 µg/mL) | 74.5 (≈ 50 µg/mL) | > 74.5 | 74.5 (≈ 50 µg/mL) | > 149 | > 149 | 
12 | CCCCN1CCN(C(=S)SCCC)CC1 | >1 |  |  |  |  |  |  |  | 
13 | CC(C)COC(=O)N1CCN(C(=S)SSC(=S)N2CCN(C(=O)OCC(C)C)CC2)CC1 | >1 | 95.6 (≈ 50 µg/mL) | > 95.6 | > 95.6 | 95.6 (≈ 50 µg/mL) | > 95.6 | > 191 | > 191 | 
14 | CCOC(=O)N1CCN(C(=S)SSC(=S)N2CCN(C(=O)OCC)CC2)CC1 | 1 | 53.4 (≈ 24.9 µg/mL) | 26.7 (≈ 12.5 µg/mL) | 107 (≈ 49.8 µg/mL) | 107 (≈ 49.8 µg/mL) | 53.4 (≈ 24.9 µg/mL) | 13.3 (≈ 6.21 µg/mL) | 13.3 (≈ 6.21 µg/mL) | 8
15 | N#CCCCN1CCN(C(=S)SCCSC(=S)N2CCN(CCCC#N)CC2)CC1 | 0.5 |  |  |  |  |  |  |  | 
16 | CN1CCN(C(=S)SCCSC(=S)N2CCN(C)CC2)CC1 | 0.5 |  |  |  |  |  |  |  | 
17 | S=C(SSC(=S)N1CCN(C23CC4CC(CC(C4)C2)C3)CC1)N1CCN(C23CC4CC(CC(C4)C2)C3)CC1 | 1 | 84.6 (≈ 50 µg/mL) | 84.6 (≈ 50 µg/mL) | 84.6 (≈ 50 µg/mL) | 84.6 (≈ 50 µg/mL) | 84.6 (≈ 50 µg/mL) | > 169 | > 169 | 
18 | OC(Cn1cncn1)(Cn1cncn1)c1ccc(F)cc1F [FLUCONAZOLE] |  | 0.39 (≈ 0.119 µg/mL) | 0.19 (≈ 0.0582 µg/mL) | 0.39 (≈ 0.119 µg/mL) | 0.39 (≈ 0.119 µg/mL) | 0.39 (≈ 0.119 µg/mL) |  |  | 
19 | CCCCCCSC(=S)N1CCN(C(=S)SSC(=S)N2CCN(C(=S)SCCCCCC)CC2)CC1 | 1 | 77.7 (≈ 50 µg/mL) | 38.8 (≈ 25 µg/mL) | 77.7 (≈ 50 µg/mL) | > 77.7 | 77.7 (≈ 50 µg/mL) | > 155 | > 155 | 
20 | S=C(SSC(=S)N(C1CCCCC1)C1CCCCC1)N(C1CCCCC1)C1CCCCC1 | >1 | 48.7 (≈ 25 µg/mL) | 24.3 (≈ 12.5 µg/mL) | 97.4 (≈ 50 µg/mL) | 97.4 (≈ 50 µg/mL) | > 97.4 | > 194 | > 194 | 
21 | C=CCN1CCN(C(=S)SCCCSC(=S)N2CCN(CC=C)CC2)CC1 | 0.5 |  |  |  |  |  |  |  | 
22 | COc1ccccc1N1CCN(C(=S)SSC(=S)N2CCN(c3ccccc3OC)CC2)CC1 | 1 | 46.7 (≈ 25 µg/mL) | 23.3 (≈ 12.5 µg/mL) | 46.7 (≈ 25 µg/mL) | 93.4 (≈ 50 µg/mL) | > 93.4 | > 186 | > 186 | 
